In experiment [1] the target is Gβγ stimulation of Gαs-stimulated AC2 (Homo sapiens, UniProt P59768+P62873). In words: Adenylyl cyclase activity assay, Gβγ stimulation of Gαs-stimulated AC2. It is filed as biochemical, Rat. Particulars: for Gαs/Gβγ stimulation % Max Inhibition: Gβγ stimulation of Gαs-stimulated AC2, cAMP level at 300 μM peptide, peptides 46 nM to 300 μM. An outline of the steps:
(§1)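 AC2 came from membranes of Hi5 insect cells infected with recombinant AC2 baculovirus. Stimulants were constitutively active Gαs (Q227L) and Gβγ (Gβ1/His-Gγ2) purified from Hi5 cells. Peptides were tested from 46 nM to 300 μM, pre-incubated with membranes or G proteins, and run alongside control conditions. cAMP was measured radiometrically ([α-32P]ATP→[32P]cAMP) or by Lance kit. Duplicates were used, each repeated ≥2 times. IC50 came from non-linear regression.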
A general note: Changes in cAMP serve as a functional read-out for many G protein-coupled receptors.

The target in experiment [2] is Gβγ (Homo sapiens, UniProt P59768+P62873). Format: binding. An outline of the steps:
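Biotinylated test peptides were captured on a streptavidin chip (Biacore 2000). Gβγ in 25 mM HEPES pH 8.0 was flowed over at 12.5, 25, 50, 100 and 200 nM at 20 μL/min. KD was obtained by fitting the sensorgrams in Biaevaluation, and residual plots were used to judge the fit.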

For experiment [3], the target named is Gαs-stimulated AC2 (Rattus norvegicus, UniProt P26769). Nature of the experiment: Adenylyl cyclase activity assay, Gαs stimulation of AC2. Format: biochemical. The essentials:
as §1

The target of experiment [4] is AC2 (Rattus norvegicus, UniProt P26769). Nature of the experiment: Adenylyl cyclase activity assay, basal AC2 activity in Hi5 membranes. Format: biochemical. An outline of the steps: as §1
Sequence of AC2 (P26769 whole entry): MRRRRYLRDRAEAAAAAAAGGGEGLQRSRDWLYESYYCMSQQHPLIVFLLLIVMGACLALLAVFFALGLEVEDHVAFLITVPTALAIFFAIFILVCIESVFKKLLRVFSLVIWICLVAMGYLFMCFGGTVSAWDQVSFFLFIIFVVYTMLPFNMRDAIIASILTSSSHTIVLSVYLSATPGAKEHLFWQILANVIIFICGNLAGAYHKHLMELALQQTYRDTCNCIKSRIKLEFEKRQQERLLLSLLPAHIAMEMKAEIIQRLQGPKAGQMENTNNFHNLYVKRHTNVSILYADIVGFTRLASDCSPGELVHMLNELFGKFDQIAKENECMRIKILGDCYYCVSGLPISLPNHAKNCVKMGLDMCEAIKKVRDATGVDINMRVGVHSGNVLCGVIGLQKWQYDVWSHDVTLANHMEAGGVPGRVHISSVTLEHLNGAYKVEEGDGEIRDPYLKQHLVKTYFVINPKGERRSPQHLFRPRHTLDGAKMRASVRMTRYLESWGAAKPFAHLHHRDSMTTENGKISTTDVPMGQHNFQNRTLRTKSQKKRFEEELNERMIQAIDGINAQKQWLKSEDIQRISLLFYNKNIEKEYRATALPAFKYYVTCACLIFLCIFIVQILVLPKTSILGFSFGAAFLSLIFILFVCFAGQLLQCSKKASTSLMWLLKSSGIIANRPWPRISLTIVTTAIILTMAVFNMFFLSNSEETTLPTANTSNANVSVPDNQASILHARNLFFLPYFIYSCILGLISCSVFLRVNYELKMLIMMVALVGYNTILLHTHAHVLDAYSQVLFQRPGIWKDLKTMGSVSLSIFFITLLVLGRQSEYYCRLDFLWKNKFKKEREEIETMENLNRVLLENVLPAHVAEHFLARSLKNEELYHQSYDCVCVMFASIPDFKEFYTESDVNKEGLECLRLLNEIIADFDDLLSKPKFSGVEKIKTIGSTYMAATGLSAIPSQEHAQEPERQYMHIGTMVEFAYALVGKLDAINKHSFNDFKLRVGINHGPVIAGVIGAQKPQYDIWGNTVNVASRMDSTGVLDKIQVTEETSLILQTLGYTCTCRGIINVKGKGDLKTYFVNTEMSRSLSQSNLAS

Consider 7 compounds from PMC3115457 (Cellular signalling, 2011).

Ends that are not written are not given here. Peptide text beside a SMILES is read from it.

Sequence of Gβγ (P62873 2-340 limits assumed): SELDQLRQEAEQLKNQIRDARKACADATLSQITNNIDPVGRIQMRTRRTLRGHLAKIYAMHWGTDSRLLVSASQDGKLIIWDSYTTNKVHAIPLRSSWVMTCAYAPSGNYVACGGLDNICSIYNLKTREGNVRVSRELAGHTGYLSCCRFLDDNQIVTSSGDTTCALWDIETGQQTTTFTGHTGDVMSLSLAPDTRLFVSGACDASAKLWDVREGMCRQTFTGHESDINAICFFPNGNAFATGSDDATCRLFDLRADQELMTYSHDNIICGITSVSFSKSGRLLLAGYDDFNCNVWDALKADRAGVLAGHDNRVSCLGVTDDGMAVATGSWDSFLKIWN
Sequence of Gβγ (P59768 2-68 limits assumed): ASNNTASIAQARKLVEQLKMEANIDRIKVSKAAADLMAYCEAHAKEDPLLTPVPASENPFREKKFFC
Sequence of Gβγ stimulation of Gαs-stimulated AC2 (P62873 2-340 limits assumed): as the sequence (P62873 2-340 limits assumed) above
Sequence of Gβγ stimulation of Gαs-stimulated AC2 (P59768 2-68 limits assumed): as the sequence (P59768 2-68 limits assumed) above
Sequence of Gαs-stimulated AC2 (P26769 whole entry): as the sequence (P26769 whole entry) above

`CC[C@H](C)[C@H](NC(=O)[C@@H]1CCCN1C(=O)[C@H](CC(C)C)NC(=O)CNC(=O)[C@H](CO)NC(=O)[C@@H](NC(=O)[C@H](CS)NC(=O)[C@H](Cc1ccc(O)cc1)NC(=O)[C@H](Cc1ccc(O)cc1)NC(=O)[C@@H](N)CS)C(C)C)C(=O)N[C@@H](CO)C(=O)N[C@@H](CC(C)C)C(=O)N1CCC[C@H]1C(=O)N[C@@H](CC(N)=O)C(=O)N[C@@H](Cc1c[nH]cn1)C(=O)N[C@@H](C)C(=O)N[C@@H](CCCCN)C(=O)N[C@@H](CC(N)=O)C(=O)N[C@@H](CS)C(=O)N[C@H](C(=O)N[C@@H](CCCCN)C(=O)N[C@@H](CCSC)C(=O)O)C(C)C` [AC2 C1a (339-360)] (H-CYYCVSGLPISLPNHAKNCVKM-OH): the IC50 came out at 5.6 µM in experiment [1], 82.3 µM in experiment [3] and 7.7 µM in experiment [4]. In experiment [1] (listed as C1a region), the “Gαs/Gβγ stimulation % Max Inhibition” value is given as 88%. The compound further displayed a Kd in experiment [2] of 0.0405 ± 0.0063 µM.

Turning to “ERMIQAIDGINAQKQWLKSEDIQR [AC2 C1b (554-577)]”, the IC50 in experiment [1] was determined as 12.2 µM; in experiment [3], 36.7 µM; in experiment [4], 16.7 µM. Also, the “Gαs/Gβγ stimulation % Max Inhibition” value in experiment [1] came out at 11.5%.

In the case of “ISLLFYNKVLEKEYRATALPAFKYY [AC2 C1b (578-602)]”, the IC50 in experiment [1] amounted to 2.2 µM; in experiment [3] it was 2.5 µM; in experiment [4], 38.5 µM. The “Gαs/Gβγ stimulation % Max Inhibition” value in experiment [1] is listed as 113.1%; in experiment [1] (listed as C1b 578-602) it was greater than 100%. This compound came in with a Kd in experiment [2] of 0.102 ± 0.014 µM.

The compound “MTRYLESWGAAKPFAHL [AC2 C1b (493-509), reference compound]” had a Kd in experiment [2] of 0.0027 ± 0.0013 µM.

“MTTENGKISTTDVPMGQHNFQNRTLR-OH [AC2 C1b (515-541)]”: in experiment [2] (Biacore SPR, immobilized biotinylated peptide, Gβγ 12.5-200 nM), the “Binding to Gβγ (in words)” value is listed as “did not interact with Gβγ”.

Compound “QEHAQEPERQYMHIGTMVEFAYALVGK [QEHA C2 (956-982), reference compound]” yielded a Kd in experiment [2] of 0.0139 ± 0.0088 µM.

Turning to “RYLESWGAAKPFAHLHHRDS [AC2 C1b (495-514)]”, the results for the IC50 in experiment [1], in experiment [3] and in experiment [4] were 13.9 µM, 32.9 µM and greater than 100 µM, respectively. Moreover, the “Gαs/Gβγ stimulation % Max Inhibition” value in experiment [1] turned out to be 67.0%. The compound further showed a Kd in experiment [2] of 0.0047 ± 0.0017 µM.

The IC50 is the concentration that inhibits the measured activity by half. Lower therefore signals inhibition by little substance. By Kd is commonly meant the concentration at which binding is half-saturated. Lower therefore signals tighter binding.
